Data: ChEMBL document CHEMBL2034847, “Discovery of Plasmodium vivax N-myristoyltransferase inhibitors: screening, synthesis, and structural characterization of their binding mode” (J Med Chem, 2012)

What was measured:
[1] = Inhibition of Plasmodium vivax recombinant N-myristoyltransferase using human pp60Src92-16 amino acids) as substrate; conditions: for Ki: read-out: Ki(app)
How it was run: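 Recombinant P. vivax NMT in a 96-well fluorogenic NMT assay. Values are reported as apparent Ki, mean ± SD from duplicates.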

[2] = molecular target: T1, Glycylpeptide N-tetradecanoyltransferase 1 (Homo sapiens, UniProt P30419); assay: Inhibition of human N-myristoyltransferase 1 using human pp60Src92-16 amino acids) as substrate; conditions: read-out: Ki(app)
T1 sequence (P30419 whole entry): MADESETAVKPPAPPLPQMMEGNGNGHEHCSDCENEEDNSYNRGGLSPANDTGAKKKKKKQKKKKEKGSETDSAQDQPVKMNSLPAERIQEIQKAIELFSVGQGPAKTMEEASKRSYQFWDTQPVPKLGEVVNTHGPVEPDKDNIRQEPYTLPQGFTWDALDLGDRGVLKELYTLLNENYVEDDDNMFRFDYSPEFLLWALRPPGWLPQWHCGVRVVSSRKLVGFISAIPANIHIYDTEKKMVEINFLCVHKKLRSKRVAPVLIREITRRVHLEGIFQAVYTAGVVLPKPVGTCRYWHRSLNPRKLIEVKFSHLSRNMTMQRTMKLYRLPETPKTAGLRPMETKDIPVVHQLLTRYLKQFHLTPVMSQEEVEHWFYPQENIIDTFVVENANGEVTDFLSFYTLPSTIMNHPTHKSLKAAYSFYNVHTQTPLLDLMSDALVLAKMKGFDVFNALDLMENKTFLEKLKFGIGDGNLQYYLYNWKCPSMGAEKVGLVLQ

[3] = molecular target: T2, Glycylpeptide N-tetradecanoyltransferase 2 (Homo sapiens, UniProt O60551); assay: Inhibition of human N-myristoyltransferase 2 using human pp60Src92-16 amino acids) as substrate; conditions: read-out: Ki(app)
T2 sequence (O60551 whole entry): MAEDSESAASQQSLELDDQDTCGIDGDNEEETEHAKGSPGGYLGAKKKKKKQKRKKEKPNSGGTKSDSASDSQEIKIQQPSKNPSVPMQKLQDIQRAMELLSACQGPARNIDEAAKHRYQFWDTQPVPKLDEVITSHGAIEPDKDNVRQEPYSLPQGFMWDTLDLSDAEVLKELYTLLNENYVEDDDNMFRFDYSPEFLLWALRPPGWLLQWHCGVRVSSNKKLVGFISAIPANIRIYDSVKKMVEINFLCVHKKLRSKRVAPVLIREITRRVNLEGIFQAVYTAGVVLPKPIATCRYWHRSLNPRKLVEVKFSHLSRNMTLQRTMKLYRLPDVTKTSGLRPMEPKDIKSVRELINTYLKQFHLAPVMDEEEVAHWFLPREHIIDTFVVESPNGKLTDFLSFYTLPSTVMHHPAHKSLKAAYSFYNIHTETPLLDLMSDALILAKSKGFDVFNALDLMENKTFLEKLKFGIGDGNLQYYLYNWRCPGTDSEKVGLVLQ
How it was run: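 Recombinant human NMT2 was tested in a fluorogenic plate assay adapted from a published NMT method. Apparent Ki values are the mean ± SD of duplicates.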

In the case of `CCOC(=O)c1cnc2ccccc2c1SCCC#N`, the Ki [1] is reported as 24.4 µM, the Ki [2] is reported as > 100 µM and the Ki [3] is reported as > 100 µM.
In the case of `CCCCc1c(C)nc2ccc(OC)cc2c1SCCC#N`, the Ki [3] is reported as 11.4 µM.
For `CCOC(=O)c1cnc2ccc(F)cc2c1SCCC#N`, the Ki [1] was 7.77 µM and the Ki [3] was 37.5 µM.
For `CCCCc1c(C)nc2ccc(Br)cc2c1SCCC#N`, the Ki [1] was 21.6 µM, the Ki [2] was > 100 µM and the Ki [3] was > 100 µM.
For `CCCCc1c(C)nc2ccc(OC)cc2c1SCCc1ccccc1`, the Ki [1] was > 100 µM.
In the case of `CCc1c(C)nc2ccc(OC)cc2c1SCCC#N`, the Ki [1] is reported as 3.23 µM and the Ki [3] is reported as 23.2 µM.
With `CCCc1nc2ccccc2c(SCCC#N)c1C(=O)OCC` the Ki [1] was > 100 µM, the Ki [2] was > 100 µM and the Ki [3] was > 100 µM.
For `CCCCc1c(C)nc2ccccc2c1SCCC#N`, the Ki [1] was 2.46 µM, the Ki [2] was > 100 µM and the Ki [3] was > 100 µM.
Compound `COc1ccc(CNc2sc3c(c2C#N)CC(C)(C)OC3)cc1` has an IC50 [1] of 26.4 µM.
For `CCCCc1c(C)nc2ccc(OC)cc2c1SCC#N`, the Ki [1] was > 100 µM.
Work on `CCc1ccc2c(c1)S(=O)(=O)C(C(F)(F)F)CO2` (stereo not drawn) yielded an IC50 [1] of 11.4 µM.
In the case of `CCOC(=O)c1c(C)nc2ccccc2c1NCC#N`, the Ki [1] is reported as > 100 µM.
`CCN(CC)Cc1c(O)ccc2ccccc12` gave an IC50 [1] of 26.3 µM.
With `CCOC(=O)c1cnc2ccc(Cl)cc2c1SCCC#N` the Ki [1] was 10.4 µM, the Ki [2] was > 100 µM and the Ki [3] was > 100 µM.
`CCOC(=O)c1c(C)nc2ccccc2c1SCCC#N` showed a Ki [1] of 24.4 µM and a Ki [3] of 41.5 µM.
`CCCCc1c(C)nc2ccc(OC)cc2c1SCCCC#N` gave a Ki [1] of 35.2 µM, a Ki [2] of 47.6 µM and a Ki [3] of 46.1 µM.
For `CCOC(=O)c1c(CC)nc2ccccc2c1SCCC#N`, the Ki [1] was 60.6 µM, the Ki [2] was 47.9 µM and the Ki [3] was 94.2 µM.
In the case of `COc1ccc2nc(C)cc(SCCC#N)c2c1`, the Ki [1] is reported as > 100 µM, the Ki [2] is reported as > 100 µM and the Ki [3] is reported as > 100 µM.
For `CCCCc1c(C)nc2ccc(OC)cc2c1SCCCO`, the Ki [1] was 17.4 µM, the Ki [2] was > 100 µM and the Ki [3] was > 100 µM.
In the case of `C#CCCSc1c(CCCC)c(C)nc2ccc(OC)cc12`, the Ki [1] is reported as 11.6 µM, the Ki [2] is reported as > 100 µM and the Ki [3] is reported as > 100 µM.
In the case of `CCOC(=O)c1cnc2ccc(C(C)=O)cc2c1SCCC#N`, the Ki [1] is reported as > 100 µM.
With `CCOC(=O)c1cnc2ccc(C(C)O)cc2c1SCCC#N` (stereo not drawn) the Ki [1] was > 100 µM.
In the case of `CCOC(=O)c1cnc2ccc(C)cc2c1SCCC#N`, the Ki [1] is reported as 6.97 µM and the Ki [3] is reported as > 100 µM.
Compound `CCOC(=O)c1cnc2ccc(OC)cc2c1SCCC#N` has a Ki [1] of 4.74 µM.
